Assay [1] concerns Colletotrichum acutatum. As to the kind of experiment: Antifungal activity against Colletotrichum acutatum assessed as inhibition of microcyclic conidiation at 25 degC measured after 4 to 24 hr. Type of assay: functional. Summed up:
(§1)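 C. acutatum CECT 20240 conidia (PDA, 25 °C, continuous light, 7 days) as a 100 µL droplet of 5 × 10^5 conidia mL-1 on Parafilm-covered slides in sealed Petri dishes. Volatile applied to filter paper in the vapour phase at ≥4 doses, 0.13–1351.35 µL L-1, with water control. Incubated at 25 °C and scored microscopically at 4 and 24 h. Five dishes per dose, experiment run twice.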

In assay [2] the test system is Colletotrichum acutatum. The assay can be described thus: Antifungal activity against Colletotrichum acutatum assessed as inhibition of mycelial growth at 25 degC measured after 8 days. It counts as functional. Summed up:
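A 5 mm PDA mycelial disc was placed in a sealed 74 mL dish holding 20 mL PDA. Volatile on filter paper under the lid at ≥6 doses, 33.78–1351.35 µL L-1, with extra doses for some compounds; water control. Colony diameter read after 8 days at 25 °C; five dishes per dose, run twice. MID, ID95 and ID50 from probit regression on log dose.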

Assay [3] relates to Colletotrichum acutatum. As to the kind of experiment: Antifungal activity against Colletotrichum acutatum assessed as inhibition of appressorium formation at 25 degC measured after 4 to 24 hr. It counts as functional. Summed up: as §1
Assay [4] relates to Colletotrichum acutatum. The assay can be described thus: Antifungal activity against Colletotrichum acutatum assessed as inhibition of pore appressorial formation at 25 degC measured after 4 to 24 hr. Type of assay: functional. In outline:
as §1

The test system of assay [5] is Colletotrichum acutatum. As to the kind of experiment: Antifungal activity against Colletotrichum acutatum assessed as inhibition of germination at 25 degC measured after 4 to 24 hr. Type of assay: functional. Summed up: as §1
Assay [6] deals with Colletotrichum acutatum. The assay can be described thus: Antifungal activity against Colletotrichum acutatum assessed as inhibition of appressorium pigmentation at 25 degC measured after 4 to 24 hr. Type of assay: functional. Summed up:
as §1

Assay [7] has as its system Colletotrichum acutatum. As to the kind of experiment: Antifungal activity against Colletotrichum acutatum inoculated in strawberry fruits assessed as fruit damaging at 4 ul/L measured after 7 days. Type of assay: functional, organism-based. In outline:
(§2)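 Strawberry fruits (cv. Camarosa) at commercial maturity inoculated with 10^6 conidia mL-1. Filter paper carrying 4, 5, 10, 20 or 50 µL L-1 volatile placed next to the fruit; inoculated untreated fruit as control. Kept at 25 °C under continuous light; damage rated at 7 days (0 = intact, 1 = covered with mycelia). Eight replicates, mean ± SE.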

Assay [8] deals with Colletotrichum acutatum. The assay can be described thus: Antifungal activity against Colletotrichum acutatum assessed as disruption of plasma membrane at 33.78 ul/L by transmission electrol microscopy. It counts as functional, organism-based.
The subject of assay [9] is Colletotrichum acutatum. As to the kind of experiment: Antifungal activity against Colletotrichum acutatum assessed as disruption of cell wall at 33.78 ul/L by transmission electrol microscopy. It counts as functional, organism-based.
In assay [10] the test system is Colletotrichum acutatum. As to the kind of experiment: Antifungal activity against Colletotrichum acutatum inoculated in strawberry fruits assessed as fruit damaging at 10 ul/L measured after 7 days. It counts as functional. In outline: as §2
For assay [11], the system named is Colletotrichum acutatum. The assay can be described thus: Antifungal activity against Colletotrichum acutatum inoculated in strawberry fruits assessed as fruit damaging at 5 ul/L measured after 7 days. Type of assay: functional, organism-based. Summed up: as §2
The subject of assay [12] is Colletotrichum acutatum. As to the kind of experiment: Antifungal activity against Colletotrichum acutatum inoculated in strawberry fruits assessed as fruit damaging at >=20 ul/L measured after 7 days. Type of assay: functional. In outline:
as §2

Assay [13] concerns Colletotrichum acutatum. As to the kind of experiment: Antifungal activity against Colletotrichum acutatum assessed as high disorganization of cell components at 33.78 ul/L by transmission electrol microscopy. It counts as functional, organism-based.

The source made the active and inactive calls. The calls are words filed in the database; no cut-off is given here.

Take `CCC/C=C/COC(C)=O`: the MID in the assay with Colletotrichum acutatum [1] was determined as 337.84 uL/L; in the assay with Colletotrichum acutatum [2], 651.35 uL/L; with Colletotrichum acutatum [3] it was 337.84 uL/L; in the assay on Colletotrichum acutatum [4], 135.13 uL/L; in the assay on Colletotrichum acutatum [5] it was 337.84 uL/L; in the assay on Colletotrichum acutatum [6], 135.13 uL/L. Besides, the ID50 in the assay on Colletotrichum acutatum [2] is 221.62 uL/L. The ID95 with Colletotrichum acutatum [2] was found to be 584.86 uL/L.
For `CCC/C=C/CO`, the MID is 135.13 uL/L in the assay with Colletotrichum acutatum [1]; 268.92 uL/L with Colletotrichum acutatum [2]; 33.78 uL/L with Colletotrichum acutatum [3]; 33.78 uL/L in the assay on Colletotrichum acutatum [4]; 135.13 uL/L with Colletotrichum acutatum [5]; 33.78 uL/L in the assay on Colletotrichum acutatum [6]. Further, the ID50 in the assay on Colletotrichum acutatum [2] is on record as 151.76 uL/L. Further, in the assay on Colletotrichum acutatum [2], the ID95 is 253.78 uL/L.
`CCCCCC=O` [HEXANAL]: the MID with Colletotrichum acutatum [1] was 33.78 uL/L; with Colletotrichum acutatum [2] it was 272.16 uL/L; in the assay with Colletotrichum acutatum [3] it was 33.78 uL/L; in the assay with Colletotrichum acutatum [4] it was 6.76 uL/L; in the assay with Colletotrichum acutatum [5], 33.78 uL/L; with Colletotrichum acutatum [6], 6.76 uL/L. In addition, in the assay on Colletotrichum acutatum [2], the ID50 is reported as 151.35 uL/L. For the same compound, the ID95 in the assay on Colletotrichum acutatum [2] stood at 256.49 uL/L.
In the case of `CCCCCCO` [1-HEXANOL], the MID with Colletotrichum acutatum [1] was 337.84 uL/L; with Colletotrichum acutatum [2] it was 270.27 uL/L; in the assay on Colletotrichum acutatum [3] it was 337.84 uL/L; in the assay with Colletotrichum acutatum [4] it was 33.78 uL/L; in the assay on Colletotrichum acutatum [5], 337.84 uL/L; in the assay with Colletotrichum acutatum [6], 33.78 uL/L. In addition, the ID50 in the assay on Colletotrichum acutatum [2] was 151.35 uL/L. Besides, the ID95 in the assay with Colletotrichum acutatum [2] was 255.14 uL/L.
As for `CCCCCCOC(C)=O` [HEXYL ACETATE], the MID was determined as 1351.35 uL/L in the assay on Colletotrichum acutatum [1]; 6441.89 uL/L in the assay on Colletotrichum acutatum [2]; 1351.35 uL/L with Colletotrichum acutatum [3]; 337.84 uL/L in the assay with Colletotrichum acutatum [4]; 1351.35 uL/L in the assay on Colletotrichum acutatum [5]; 337.84 uL/L in the assay with Colletotrichum acutatum [6]. In addition, the ID50 in the assay on Colletotrichum acutatum [2] was determined as 718.65 uL/L. In the assay with Colletotrichum acutatum [2], the ID95 came out at 5100.41 uL/L.
`CCC/C=C/C=O`: the MID with Colletotrichum acutatum [1] came to 6.76 uL/L; in the assay on Colletotrichum acutatum [2] it was 33.65 uL/L; in the assay with Colletotrichum acutatum [3], 6.76 uL/L; in the assay on Colletotrichum acutatum [4], 1.35 uL/L; in the assay on Colletotrichum acutatum [5] it was 6.76 uL/L; in the assay on Colletotrichum acutatum [6] it was 1.35 uL/L. Further, the outcome in the assay on Colletotrichum acutatum [7] and with Colletotrichum acutatum [11] was inactive. In addition, in the assay with Colletotrichum acutatum [2], the ID50 was 26.89 uL/L. In addition, in the assay on Colletotrichum acutatum [2], the ID95 is 32.97 uL/L. Further, the result in the assay on Colletotrichum acutatum [8], in the assay on Colletotrichum acutatum [9] and with Colletotrichum acutatum [13] was Active. Also, the Activity in the assay on Colletotrichum acutatum [10] came out at 87.5%; in the assay with Colletotrichum acutatum [12], 100%.
As for `CC/C=C\CCO` [CIS-3-HEXENOL], the MID with Colletotrichum acutatum [1] is recorded as 337.84 uL/L; with Colletotrichum acutatum [2], 640.54 uL/L; with Colletotrichum acutatum [3], 337.84 uL/L; with Colletotrichum acutatum [4], 135.13 uL/L; in the assay on Colletotrichum acutatum [5], 337.84 uL/L; in the assay with Colletotrichum acutatum [6], 135.13 uL/L. Besides, in the assay on Colletotrichum acutatum [2], the ID50 was determined as 230.14 uL/L. Further, the ID95 with Colletotrichum acutatum [2] is given as 595 uL/L.
As to `CC/C=C\CCOC(C)=O` [(Z)-hex-3-en-1-yl acetate], the MID with Colletotrichum acutatum [1] was found to be 337.84 uL/L; with Colletotrichum acutatum [2], 2476.35 uL/L; in the assay with Colletotrichum acutatum [3] it was 337.84 uL/L; with Colletotrichum acutatum [4], 135.13 uL/L; with Colletotrichum acutatum [5], 337.84 uL/L; in the assay with Colletotrichum acutatum [6], 135.13 uL/L. In addition, the ID50 in the assay on Colletotrichum acutatum [2] came to 503.11 uL/L. The ID95 with Colletotrichum acutatum [2] came to 2063.11 uL/L.

The values are drawn from ChEMBL document CHEMBL3045505, “Antifungal activity of strawberry fruit volatile compounds against Colletotrichum acutatum” (2007).
